According to ChEMBL document CHEMBL1127561, “Novel spirosuccinimide aldose reductase inhibitors derived from isoquinoline-1,3-diones: 2-[(4-bromo-2-fluorophenyl)methyl]-6- fluorospiro[isoquinoline-4(1H),3'-pyrrolidine]-1,2',3,5'(2H)-tetrone and congeners. 1” (J Med Chem, 1994):
Calls of active or inactive are those of the source. The calls are words filed in the database; no cut-off is given here.

Assays:
[1] = target: Aldo-keto reductase family 1 member B1 (Bos taurus) (UniProt P16116); test: Inhibition of aldose reductase activity in a partially purified bovine lens preparation at 10e-7 M
Summary of the method: (§1)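 Partially purified bovine lens aldose reductase (ammonium sulfate fractionation). NADPH oxidation read at 340 nm, 37 °C, in 30 mM sodium phosphate pH 6.2, 0.2 M LiSO4, […], 1% DMSO. Enzyme was preincubated with inhibitor for 5 min, then the reaction was started with 5 mM DL-glyceraldehyde. Duplicates; IC50 from linear regression of log concentration vs percent inhibition.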

[2] = target: T1, Aldo-keto reductase family 1 member B1 (Bos taurus, UniProt P16116); test: In vitro inhibition of aldose reductase activity in a partially purified bovine lens preparation
[3] = system: Rattus norvegicus; test: Percentage Inhibition of galactitol accumulation in the sciatic nerve of rats fed with the dose of 0.6 mg/kg/day; format: functional
Summary of the method: (§2)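 Male Sprague-Dawley rats (70-90 g), six per group, fed 20% galactose chow with compound in the diet for 4 days; glucose-fed controls. After a 3-h fast, lens or sciatic nerve galactitol was measured as nmol/mg wet weight. Percent inhibition vs galactose-fed controls, mean ± SEM; ANOVA with Dunnett's test.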

[4] = system: Rattus norvegicus; test: Percentage Inhibition of galactitol accumulation in the sciatic nerve of rats fed with the dose of 0.5 mg/kg/day; format: functional; summary of the method: as §2
[5] = target: Aldo-keto reductase family 1 member B1 (Bos taurus) (UniProt P16116); test: Inhibition of aldose reductase activity in a partially purified bovine lens preparation at 4*10e-8 M; summary of the method: as §1
[6] = Half-life In vitro; format: ADME
[7] = species on record: Rattus norvegicus; test: Percentage Inhibition of galactitol accumulation in the sciatic nerve of rats
[8] = target: T1, Aldo-keto reductase family 1 member B1; test: In vitro inhibition of aldose reductase activity in a partially purified bovine lens preparation at 4*10e-8 M; NS=Not significant; summary of the method: as §1
[9] = target: T1, Aldo-keto reductase family 1 member B1; test: Compound was evaluated In vitro for inhibition of aldose reductase activity in a partially purified bovine lens preparation at 10e-7 M; NS=Not significant; summary of the method: as §1
[10] = system: Rattus norvegicus; test: Percentage Inhibition of galactitol accumulation in the lens of rats fed with the dose of 3.0 mg/kg/day; NS=Not significant; format: functional, organism-based; details: Lens of camera-type eye; summary of the method: as §2
[11] = system: Rattus norvegicus; test: Percentage Inhibition of galactitol accumulation in the sciatic nerve of rats fed with the dose of 3.0 mg/kg/day; format: functional; summary of the method: as §2
[12] = system: Rattus norvegicus; test: Percentage Inhibition of galactitol accumulation in the lens of rats fed with the dose of 1.0 mg/kg/day; NS=Not significant; format: functional, organism-based; details: Lens of camera-type eye; summary of the method: as §2
[13] = system: Rattus norvegicus; test: Percentage Inhibition of galactitol accumulation in the sciatic nerve of rats fed with the dose of 1.0 mg/kg/day (values are mean of six animals); format: functional; summary of the method: as §2
[14] = system: Rattus norvegicus; test: Percentage Inhibition of galactitol accumulation in the sciatic nerve of rats fed with the dose of 1.1 mg/kg/day; format: functional; summary of the method: as §2
[15] = Log P value by using Octanol / pH 7.4 buffer; format: physicochemical
Summary of the method: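 Partition measured between octanol and pH 7.4 buffer.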

[16] = species on record: Rattus norvegicus; test: Dose at which the tissue level of polyol accumulation was reduced by 50% was evaluated for 14 days in sciatic nerve; format: functional
Summary of the method: (§3)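 Male Sprague-Dawley rats (70-90 g, six per group) fed chow with 20% galactose and compound in the diet for 4 or 14 days. After a 3-h fast, lens and sciatic nerve were removed and frozen, and galactitol was quantitated in nmol/mg wet weight. ED50 from nonlinear regression of log dose vs tissue polyol.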

[17] = system: Rattus norvegicus; test: Percentage Inhibition of galactitol accumulation in the sciatic nerve of rats fed with the dose of 4.0 mg/kg/day; format: functional; details: read-out: Inhibition; summary of the method: as §2
[18] = system: Rattus norvegicus; test: Percentage Inhibition of galactitol accumulation in the lens of rats fed with the dose of 4.0 mg/kg/day; NS=Not significant; format: functional, organism-based; details: Lens of camera-type eye; summary of the method: as §2
[19] = Compound was evaluated In vitro for inhibition of aldose reductase activity by 50% in rat RBC
Summary of the method: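 Rat (or dog) red blood cells from fasted male Sprague-Dawley rats (150-170 g, EDTA, aortic arch) or pooled beagle blood; 1 mL packed cells in 2 mL HBSS with 10 mM galactose plus inhibitor 1 to 5×10^-8 M, 3 h, 95% air/5% CO2, shaken. Erythrocyte galactitol measured; IC50 mean ± SD of three to six replicate experiments.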

[20] = species on record: Rattus norvegicus; test: Dose at which the tissue level of polyol accumulation was reduced by 50% was evaluated for 4 days in sciatic nerve; format: functional; details: 96 h; summary of the method: as §3
[21] = species on record: Rattus norvegicus; test: Dose at which the tissue level of polyol accumulation was reduced by 50% was evaluated for 4 days in lens; format: functional; details: Lens of camera-type eye, 96 h; summary of the method: as §3
[22] = species on record: Rattus norvegicus; test: Dose at which the tissue level of polyol accumulation was reduced by 50% was evaluated for 14 days in RBC; format: functional; details: 336 h
Summary of the method: (§4)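 Male Sprague-Dawley rats (200-250 g, 12 per group) made diabetic with streptozocin 60 mg/kg iv in cold 0.03 M citrate pH 4.5; plasma glucose kept between 300 and 550 mg/dl. Compound was suspended in 2% Tween 80/saline and gavaged daily for 14 days. On day 15, RBC, lens and sciatic nerve polyol was measured. ED50 by nonlinear regression of log dose.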

[23] = system: Rattus norvegicus; test: Percentage Inhibition of galactitol accumulation in the sciatic nerve of rats fed with the dose of 0.8 mg/kg/day; format: functional; summary of the method: as §2
[24] = species on record: Rattus norvegicus; test: Dose at which the tissue level of polyol accumulation was reduced by 50% was evaluated for STZ diabetic rat in sciatic nerve; format: functional; summary of the method: as §4
[25] = species on record: Rattus norvegicus; test: Dose at which the tissue level of polyol accumulation was reduced by 50% was evaluated for galactosemic rat in lens; format: functional; details: Lens of camera-type eye; summary of the method: as §3
[26] = species on record: Rattus norvegicus; test: Dose at which the tissue level of polyol accumulation was reduced by 50% was evaluated for galactosemic rat in sciatic nerve; format: functional; summary of the method: as §3
[27] = system: Rattus norvegicus; test: Percentage Inhibition of galactitol accumulation in the lens of rats fed with the dose of 0.8 mg/kg/day; NS=Not significant; format: functional, organism-based; details: Lens of camera-type eye; summary of the method: as §2
[28] = system: Rattus norvegicus; test: Percentage Inhibition of galactitol accumulation in the sciatic nerve of rats fed with the dose of 1.0 mg/kg/day; format: functional; summary of the method: as §2

## CCCN1C(=O)c2ccccc2C2(CC(=O)NC2=O)C1=O (stereo not given)
[1]
  inhibition: 19%

## O=C1CC2(C(=O)N1)C(=O)N(Cc1ccc(Br)cc1F)C(=O)c1ccc(Cl)cc12 (stereo not given)
[2]
  IC50: 30 nM
[3]
  inhibition in vivo at 0.6 mg/kg/day: 29%

## COc1ccc2c(c1F)C1(CC(=O)NC1=O)C(=O)N(Cc1ccc(Br)cc1F)C2=O (stereo not given)
[2]
  IC50: 30 nM
[4]
  inhibition in vivo at 0.5 mg/kg/day: 43%

## O=C1CC2(C(=O)N1)C(=O)N(Cc1ccc(Br)cc1)C(=O)c1ccccc12 (stereo not given)
[2]
  IC50: 22 nM

## CN1C(=O)c2cc(Cl)ccc2C2(CC(=O)NC2=O)C1=O (stereo not given)
[1]
  inhibition: 61%
[5]
  inhibition: 34%

## O=C1C[C@]2(C(=O)N1)C(=O)N(Cc1ccc(Br)cc1F)C(=O)c1ccc(F)cc12
[2]
  IC50: 32 nM
[6]
  half-life: 30 min
[7]
  ED50: 0.15 mg/kg

## O=C1CC2(C(=O)N1)C(=O)N(Cc1ccc(Br)cc1F)C(=O)c1cccc(F)c12 (stereo not given)
[2]
  IC50: 21 nM
[4]
  inhibition in vivo at 0.5 mg/kg/day: 52%

## O=C1CC2(C(=O)N1)C(=O)N(Cc1ccc(C(F)(F)F)cc1)C(=O)c1ccccc12 (stereo not given)
[2]
  IC50: 25 nM

## O=C1CC2(C(=O)N1)C(=O)N(Cc1ccc(Cl)cc1)C(=O)c1ccccc12 (stereo not given)
[2]
  IC50: 22 nM

## CON1C(=O)c2ccccc2C2(CC(=O)NC2=O)C1=O (stereo not given)
[8]
  IC50: Not Active
[9]
  IC50: Not Active

## COc1ccc2c(c1)C1(CC(=O)NC1=O)C(=O)N(C)C2=O (stereo not given)
[1]
  inhibition: 63%
[5]
  inhibition: 30%

## CCCCN1C(=O)c2ccccc2C2(CC(=O)NC2=O)C1=O (stereo not given)
[1]
  inhibition: 17%
[5]
  inhibition: 19%

## COc1cc2c(cc1Br)C(=O)N(C)C(=O)C21CC(=O)NC1=O (stereo not given)
[1]
  inhibition: 17%

## O=C1CC2(C(=O)N1)C(=O)N(Cc1ccc(Cl)c(Cl)c1)C(=O)c1ccccc12 (stereo not given)
[2]
  IC50: 22 nM
[10]
  inhibition: inactive
[11]
  inhibition in vivo at 3 mg/kg/day: 76%
[12]
  inhibition: inactive
[13]
  inhibition in vivo at 1 mg/kg/day: 64%
[14]
  inhibition in vivo at 1.1 mg/kg/day: 64%
[15]
  logD: 3.09

## O=C1C[C@]2(C(=O)N1)C(=O)N(Cc1ccc(Br)cc1F)C(=O)c1ccccc12
[2]
  IC50: 1000 nM
[6]
  half-life: 240 min

## O=C1CC2(C(=O)N1)C(=O)N(Cc1ccc(Br)cc1F)C(=O)c1ccc(F)cc12 (stereo not given)
[2]
  IC50: 14 nM
[16]
  ED50: 0.1 mg/kg/day
[16]; Rattus norvegicus, Sciatic nerve, 336 h, read-out: ED50
  ED50: 0.09 mg/kg/day
[17]
  inhibition in vivo at 4 mg/kg/day: 95%
[18]
  inhibition: inactive
[19]
  IC50: 26.9 nM
[20]
  ED50: 0.3 mg/kg/day
[21]
  ED50: 19 mg/kg/day
[4]
  inhibition in vivo at 0.5 mg/kg/day: 83%
[15]
  logD: 2.81
[22]
  ED50: 0.25 mg/kg/day

## CN1C(=O)c2cc(Cl)c(Cl)cc2C2(CC(=O)NC2=O)C1=O (stereo not given)
[1]
  inhibition: 89%
[5]
  inhibition: 84%

## O=C1CC2(C(=O)N1)C(=O)N(Cc1ccc(Br)cc1F)C(=O)c1ccccc12 (stereo not given)
[23]
  inhibition in vivo at 0.8 mg/kg/day: 88%
[24]
  ED50: 0.07 mg/kg/day
[25]
  ED50: ~10 mg/kg/day
[26]
  ED50: 0.3 mg/kg/day
[4]
  inhibition in vivo at 0.5 mg/kg/day: 82%
[27]
  inhibition: inactive
[15]
  logD: 2.74

## O=C1C[C@@]2(C(=O)N1)C(=O)N(Cc1ccc(Br)cc1F)C(=O)c1ccc(F)cc12
[2]
  IC50: 9 nM
[6]
  half-life: 30 min
[7]
  ED50: 0.09 mg/kg

## CCN1C(=O)c2ccccc2C2(CC(=O)NC2=O)C1=O (stereo not given)
[1]
  inhibition: 27%
[5]
  inhibition: 17%

## O=C1CC2(C(=O)N1)C(=O)N(Cc1nc3ccccc3s1)C(=O)c1ccc(F)cc12 (stereo not given)
[2]
  IC50: 18 nM

## O=C1CC2(C(=O)N1)C(=O)N(Cc1nc3cc(C(F)(F)F)ccc3s1)C(=O)c1ccc(F)cc12 (stereo not given)
[2]
  IC50: 26 nM
[15]
  logD: 3.16
[28]
  inhibition in vivo at 1 mg/kg/day: 53%
